# High-throughput results as filed in PubChem BioAssay.
# NPY Y2 blocker – NPY-Y2 receptor antagonists, primary screen, cell-based. Neuropeptide Y receptor type 2 (Homo sapiens), P49146. NPY-Y2 expressing cells, antagonist mode. inhibition, % at 2.7 µM. 0.99% of 140,000 active. AID 793, 2007; in the data active = inhibition above about 17%;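 also: 0% = vehicle with agonist challenge and 100% = reference antagonist with challenge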
# Target sequence (P49146 whole entry, looked up): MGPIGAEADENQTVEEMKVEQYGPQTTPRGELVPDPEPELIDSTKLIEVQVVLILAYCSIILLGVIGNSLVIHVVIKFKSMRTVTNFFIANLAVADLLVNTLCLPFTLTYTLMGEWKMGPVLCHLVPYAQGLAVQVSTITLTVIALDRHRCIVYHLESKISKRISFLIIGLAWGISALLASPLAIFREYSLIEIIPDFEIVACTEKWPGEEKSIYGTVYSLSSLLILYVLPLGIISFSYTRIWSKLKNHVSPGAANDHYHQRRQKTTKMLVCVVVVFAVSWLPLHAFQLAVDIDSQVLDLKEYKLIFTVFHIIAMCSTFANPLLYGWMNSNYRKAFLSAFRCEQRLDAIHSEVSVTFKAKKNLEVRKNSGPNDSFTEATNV
# NPY-Y2 PAM-ag – NPY-Y2 potentiators or agonists, primary screen, cell-based | cells expressing NPY-Y2, potentiator/agonist read-out | activation, % at 3.6 µM | 0.45% of 220,000 active; in the data active = activation above about 27%;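 also: cells stimulated with NPY near EC25 plus isoproterenol at EC100; 0% = vehicle plus submaximal agonist and 100% = vehicle plus saturating agonist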
# Rad51 HR inh – human RAD51 strand exchange inhibitors, primary screen, biochemical, fluorescence. DNA repair protein RAD51 homolog 1 (Homo sapiens), Q06609. hRad51 DNA strand exchange, fluorescence dequenching. inhibition, % at 10 µM. 0.085% of 200,000 active;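 active = inhibition above 40% at the single screening dose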;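 also: 0% = DMSO control wells and 100% = blanks with heterologous ssDNA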
# Target sequence (Q06609 whole entry, looked up): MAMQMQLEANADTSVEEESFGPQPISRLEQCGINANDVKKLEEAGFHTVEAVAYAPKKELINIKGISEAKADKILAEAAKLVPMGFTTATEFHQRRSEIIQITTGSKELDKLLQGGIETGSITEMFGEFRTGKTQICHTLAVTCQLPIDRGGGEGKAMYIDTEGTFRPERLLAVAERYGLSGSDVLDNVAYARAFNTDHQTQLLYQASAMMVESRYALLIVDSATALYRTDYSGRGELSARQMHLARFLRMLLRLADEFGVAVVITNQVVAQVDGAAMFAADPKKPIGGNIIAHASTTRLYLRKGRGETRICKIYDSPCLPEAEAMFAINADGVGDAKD
#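 Material: human Rad51–ssDNA filaments; Probe or stimulus: labelled 47-mer dsDNA for strand exchange; Doses: single 10 µM dose; Incubation: 37 °C 15-min filament assembly, 30-min compound preincubation, 15-min exchange; Technique: FRET fluorescence dequenching, excitation 485 nm, emission 520 nm; Measure: Fluorescence-based percent inhibition, control- and blank-normalised; Benchmarks: plate control and blank wells.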
# Measles CPE – compounds protecting cells from measles virus cytopathic effect, primary screen, measles RdRp inhibitor project, single point, MLSMR library, absorbance. Measles virus-infected cells, CPE protection. protection (pct of control), % at 4 µM. 1.5% of 140,000 active. AID 841, 2007; in the data active = protection mostly above about 24%, no sharp cut-off; inactive = mostly below about 26%
# NPY1 pot ag – NPY-Y1 receptor potentiators or agonists, primary screen, cell-based; Neuropeptide Y receptor type 1 (Homo sapiens), P25929; NPY-Y1 expressing cells, potentiator/agonist activation; activation, % at 3.6 µM; 0.37% of 220,000 active; AID 1304, 2008; in the data active = activation above about 33%, passing the limit was not always enough;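 also: cells stimulated with NPY at EC10 then isoproterenol at EC100; 0% = low agonist plus stimulus and 100% = saturating agonist plus stimulus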
# NPY Y1 blocker – NPY-Y1 receptor antagonists, primary screen, cell-based | HEK293-CNG Y1 cells, membrane potential fluorescence; NPY at EC95, then isoproterenol | Neuropeptide Y receptor type 1 (Homo sapiens), P25929 | inhibition, % at 3.6 µM | 1% of 200,000 active | AID 1040, 2008;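 active = inhibition above the campaign mean inhibition of all tested compounds plus 3 SD, cut at about 20% in these data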;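 also: 0% = DMSO wells given NPY plus isoproterenol and 100% = isoproterenol alone without NPY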
#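 material = HEK293 cells with Y1 receptor plus CNG channel | also added = NPY 25 nM then isoproterenol 1 µM plus Ro 20-1724 25 µM | schedule = dye 3 h, compound 60 min room temperature, stimulation 45 min | measured by = membrane potential fluorescence | benchmarks = high control isoproterenol alone, low control NPY with isoproterenol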
# NPY-Y2 pot conf – NPY-Y2 potentiators or agonists, confirmation, cell-based | shares compounds with NPY-Y2 PAM-ag | cell-based NPY-Y2 potentiator/agonist assay | activation, % at 3.6 µM | 20% of 450 active; in the data active = activation above about 33%
# NPY-Y1 potentiator – NPY-Y1 potentiators or agonists, counter-screen for NPY-Y2 potentiator project, cell-based, fluorescence. shares compounds with NPY-Y2 PAM-ag. Y1 HEK293-CNG cells, membrane potential fluorescence. activation, % at 3.6 µM. 20% of 450 active. AID 1651, 2009; in the data active = activation above about 45%;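 also: cells stimulated with submaximal NPY then isoproterenol with phosphodiesterase inhibitor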
# NPY-Y1 ag 2 – NPY-Y1 direct agonists, selectivity assay for NPY-Y2 potentiator project, cell-based, fluorescence. HEK293 Y1-CNGC, membrane potential fluorescence, agonism. activation, % at 3.6 µM. shares compounds with NPY-Y2 PAM-ag. 37% of 450 active;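 active = activation above the mean of DMSO-only control wells plus 3 SD, cut at about 18% in these data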;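 also: cells stimulated with 1 µM isoproterenol plus the PDE inhibitor Ro 20-1724; 0% = isoproterenol with DMSO and no NPY and 100% = 40 nM NPY; Y1 agonists lower the membrane potential dye signal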
# CNGC inhibitor – CNGC cAMP sensor activity inhibitors, counter-screen for NPY-Y2 potentiator project, cell-based, HEK293-CNG parental, membrane potential fluorescence; 32% of 450 active; inhibition, % at 3.6 µM; shares compounds with NPY-Y2 PAM-ag; isoproterenol cAMP;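 active = inhibition above the control-well mean plus 3 SD of those wells, cut at about 22% in these data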;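 also: 0% = DMSO with isoproterenol and 100% = DMSO without isoproterenol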
# Y2 agonist ctr – NPY-Y2 direct agonists, counter-screen for NPY-Y2 potentiator project, cell-based, fluorescence | shares compounds with NPY-Y2 PAM-ag | HEK293 Y2/CNGC cells, membrane potential fluorescence, agonist mode | activation, % at 3.6 µM | 56% of 450 active | AID 1710, 2009;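 active = activation above the mean of solvent-only control wells plus 3 SD, cut at about 10% in these data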;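 also: cells stimulated by isoproterenol with no NPY added so direct agonism is tested; 0% = DMSO with isoproterenol alone and 100% = NPY at EC100 plus isoproterenol; agonism lowers probe fluorescence through less cAMP and CNG channel opening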
# Numbers without * were called inactive; i = inactive; x = no result shown. Sampled rows, rich in hits. Any-hit rate of the full collection: about 2.8%.
SMILES,NPY Y2 blocker,NPY-Y2 PAM-ag,Rad51 HR inh,Measles CPE,NPY1 pot ag,NPY Y1 blocker,NPY-Y2 pot conf,NPY-Y1 potentiator,NPY-Y1 ag 2,CNGC inhibitor,Y2 agonist ctr
Cc1n[nH]c(C)c1N=Nc1ccc(Br)cc1,x,31*,12,x,30,-8,14,27,0,18,5
CC1CCC2C(=O)N(c3ccc(C(=O)NCc4ccccc4)cc3)C(=O)C2C1 (centres undefined),2,0,1,19,-5,-6,x,x,x,x,x
CCOC(=O)Cn1c(=O)oc2cc(S(=O)(=O)Nc3ccc(F)cc3)ccc21,-1,36*,7,19,31,-11,16,20,22*,33*,12*
Cc1ccc(Cl)cc1NC(=O)c1cc2ccccc2cc1O,x,45*,16,x,37,x,8,15,-5,20,19*
O=C(NCc1ccccc1Cl)NCc1ccccc1Cl,x,99*,5,x,12,x,-6,-7,-17,-4,5
Cc1ccc(O)c(-c2cc(-c3ccccc3[N+](=O)[O-])[nH]n2)c1,-7,35*,x,11,31,-12,34*,38,36*,33*,35*
CC(C)CCNC(=O)Cc1csc(-c2ccccc2)n1,x,-10,-28,x,-9,0,x,x,x,x,x
COc1ccc(NCN2C(=O)C3C4C=CC(C4)C3C2=O)cc1 (centres undefined),x,0,-1,x,3,-1,x,x,x,x,x
Cc1ccc(S(=O)(=O)N2CCN(CC(=O)N/N=C/c3ccco3)CC2)cc1,-1,9,x,10,10,-5,x,x,x,x,x
CCc1noc(C)c1C(=O)Nc1ncc(C)s1,2,32*,-7,14,25,-1,-1,3,-1,2,-1
Oc1ccc(Cl)cc1-c1cc(-c2ccco2)[nH]n1,-6,29*,-5,13,41,-7,26,38,33*,24*,31*
Cn1cnc(S(=O)(=O)Nc2ccccc2C(=O)NCC2CC2)c1,x,-24,-3,x,5,x,x,x,x,x,x
N#Cc1c(N(CCO)CCO)nc(N)c2c(N)nc3c(c12)CC(=O)N3Cc1cccs1,x,2,-42,x,-6,x,x,x,x,x,x
Cc1ccc(NCC(=O)N/N=C/c2c[nH]c3ccccc23)cc1,x,12,15,x,17,4,x,x,x,x,x
COc1ccc(CNC(=O)C2CCCN2)cc1OC (centres undefined),x,-5,-5,x,4,0,x,x,x,x,x
Cc1nn(Cc2ccc(Cl)cc2)c(C)c1NC(=O)CCCn1nc([N+](=O)[O-])c(Cl)c1C,-1,6,21,6,2,-3,x,x,x,x,x
CC(=O)c1c(C)[nH]c(C(=O)OCc2ccccc2F)c1C,x,29*,-2,x,9,-2,13,17,16,27*,25*
COC(=O)c1ccc(COc2ccc(C)cc2[N+](=O)[O-])o1,x,56*,17,x,20,x,6,-10,-15,-10,6
C=CCc1cc(Cl)ccc1OCCOCCNC(C)CC (centres undefined),x,-4,x,x,10,5,x,x,x,x,x
CC1=C(C(=O)OCC(C)C)C(c2ccsc2)NC(=O)N1 (centres undefined),2,7,-1,6,11,0,x,x,x,x,x
O=C(COc1ccc(Cl)cc1)NCc1nnc(SCC(=O)Nc2ccccc2F)o1,x,4,1,x,4,-3,x,x,x,x,x
Cc1[nH]c2ccccc2c1C(Nc1nccs1)c1ccncc1 (centres undefined),1,27*,-2,10,-8,6,-5,3,-11,-4,-8
N/C(=N\OC(=O)c1ccc(OCC(F)(F)F)nc1)c1ccc(Cl)cc1,x,82*,-7,x,-36,x,-11,-5,-16,-11,9
COCCCn1c(O)c(/C=C2\N=C(C#N)C(=Nc3ccc(C)cc3)O2)sc1=S,x,37*,x,x,27,x,19,9,-2,-4,27*
S=C(NCCc1ccccc1)Nc1ccc(Br)cc1,2,13,0,1,9,-1,x,x,x,x,x
SMILES,NPY Y2 blocker,NPY-Y2 PAM-ag,Rad51 HR inh,Measles CPE,NPY1 pot ag,NPY Y1 blocker,NPY-Y2 pot conf,NPY-Y1 potentiator,NPY-Y1 ag 2,CNGC inhibitor,Y2 agonist ctr
CC(Oc1cc(Cl)ccc1Cl)C(=O)N/N=C\c1ccnn1C (centres undefined),2,27*,4,8,-1,-3,-3,-5,-2,-4,6
CC(=O)/C=C1\N(C)c2ccc(C)cc2C1(C)C,x,-12,-3,x,-10,5,x,x,x,x,x
Cn1nc(C(F)(F)F)c(-c2ccc(F)cc2)c1NC(=O)c1ccco1,x,-1,x,x,6,x,x,x,x,x,x
COc1ccc(Nc2nc(Nc3ccc(OC)cc3OC)nc(N3CCN(C)CC3)n2)c(OC)c1,4,13,x,3,-22,3,x,x,x,x,x
N#Cc1c(Cl)nsc1NN,x,31*,4,x,22,1,17,27,27*,15,30*
O=C(CN(c1cccc(C(F)(F)F)c1)S(=O)(=O)c1ccc(Cl)c([N+](=O)[O-])c1)NCc1ccc(F)cc1,-3,36*,x,5,39,-12,68*,85*,85*,64*,79*
CCOC(=O)NC1(C(F)(F)F)C(=O)NC(C)=C1C(=O)OC (centres undefined),6,-3,8,16,-18,0,x,x,x,x,x
CCN(CC1COc2ccccc2O1)C(=S)NCCCN(C)C (centres undefined),x,3,-5,x,-8,1,x,x,x,x,x
CCOC(=O)C1CCN(c2ncnc3c2cnn3-c2ccc(Cl)cc2)CC1,9,48*,x,22,-2,2,-21,-34,-7,-12,5
C=CCNC(=S)NNc1nc2c(c(=O)[nH]1)C1(CCCCC1)Cc1ccccc1-2,3,-1,1,20,0,3,x,x,x,x,x
